Assay [1] has as its target T1, WDR5-MYC (Homo sapiens) (UniProt P61964+P01106). The assay is described as follows: Disruption of WDR5/5-FAM-labelled MYC (261 to 267 residues)(unknown origin) interaction at 50 uM incubated for 120 mins by FP assay relative to control. The assay is classed as protein assay. The essentials:
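Single-point FP screen at 50 μM compound, signal read against DMSO control. Inhibition rate given as mean of n = 2.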

The next assay concerns the target WDR5-MYC (Homo sapiens, UniProt P61964). Briefly: Disruption of WDR5/5-FAM-labelled MYC (261 to 267 residues)(unknown origin) interaction incubated for 120 mins by FP assay. The assay is classed as protein assay. The method in brief: (§1)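 FP competition with reporter probe from MYC MbIIIb residues E261–V267 bound to WDR5, compound concentration varied, DMSO as negative control. Ki obtained by fitting FP signal change to a hyperbolic function. Unlabelled MYC peptide run as assay quality control.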

The subject of a further assay is Ramos. Briefly: Antiproliferative activity against human Ramos cells incubated for 72 hrs by SRB assay. The assay is classed as functional, cell-based. For orientation: In SRB staining, fixed cells bind dye roughly in proportion to their protein.
The subject of a further assay is Raji. The assay is described as follows: Antiproliferative activity against human Raji cells incubated for 72 hrs by SRB assay. The format is functional, cell-based.
The next assay relates to HL-60. The assay is described as follows: Antiproliferative activity against human HL-60 cells incubated for 72 hrs by SRB assay. The format is functional, cell-based. The following applies: HL-60, 72 h.
For another assay, the system named is NCI-H1299. Briefly: Antiproliferative activity against human NCI-H1299 cells incubated for 72 hrs by SRB assay. The format is functional, cell-based. The following applies: NCI-H1299, 72 h.
Assay [2] deals with T1, WDR5-MYC (Homo sapiens). Briefly: Disruption of His-tagged recombinant WDR5 (unknown origin)/HEK293T cell lysate-derived C-MYC (unknown origin) protein-protein interaction assessed as dissociation of protein complex incubated for 120 mins by Co-IP assay.
Another assay has as its system SUD4. The assay is described as follows: Antiproliferative activity against human SU-DHL-4 cells incubated for 72 hrs by SRB assay. The format is functional, cell-based. As to conditions: SU-DHL-4, 72 h.
In assay [3] the target is WD repeat-containing protein 5 (Homo sapiens) (UniProt P61964). The assay is described as follows: Binding affinity to WDR5 (unknown origin) assessed as decrease in melting temperature by DSF assay relative to control. The essentials: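 DSF with WDR5 protein, with DMSO as the reference group. The inflection-point temperature (Ti) of WDR5 was monitored after compound treatment, and the change is reported as ΔTi relative to DMSO.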
(In general: Differential scanning fluorimetry follows unfolding on heating by fluorescence.)

Assay [4] shares this target. Briefly: Binding affinity to WDR5 (unknown origin) assessed as increase in melting temperature by DSF assay relative to control. The method in brief: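 Differential scanning fluorimetry on WDR5 protein, compounds against DMSO. Inflection-point temperature (Ti) monitored, shift given as ΔTi relative to DMSO group.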
The target of assay [5] is T1, WDR5-MYC (Homo sapiens). The assay is described as follows: Disruption of WDR5/5-FAM-labelled MYC (261 to 267 residues)(unknown origin) interaction assessed as fold increase in activity incubated for 0.5 to 6 hrs by FP assay relative to control. The format is protein assay. As to conditions: time 0.5-6 hrs. The method in brief:
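Fluorescence polarization with WDR5 and a reporter peptide probe from MYC MbIIIb residues E261–V267. Compounds and WDR5 were incubated for 30 to 360 min before reading. FP signal was recorded over varying compound concentrations and fitted to a hyperbolic function to give Ki. DMSO served as negative control, and free MYC peptide was the quality control.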

Assay [6] concerns the target T1, WDR5-MYC (Homo sapiens). The assay is described as follows: Disruption of WDR5/5-FAM-labelled MYC (261 to 267 residues)(unknown origin) interaction by FP assay. The assay is classed as protein assay. The following applies: time 0.5-6 hrs. The essentials: as §1
Assay [7] has as its target T1, WDR5-MYC (Homo sapiens). The assay is described as follows: Disruption of WDR5/5-FAM-labelled MYC (261 to 267 residues)(unknown origin) interaction incubated for 0.5 hrs by FP assay relative to control. The format is protein assay. The essentials:
(§2)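 Time-course FP competition between WDR5 and MYC-derived probe (E261–V267). Compound titrated and read after incubation times from 30 to 360 min. Maximal inhibition (%) and potency taken at each time point from the inhibition curves.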

Assay [8] concerns the target T1, WDR5-MYC (Homo sapiens). Briefly: Disruption of WDR5/5-FAM-labelled MYC (261 to 267 residues)(unknown origin) interaction incubated for 6 hrs by FP assay relative to control. The format is protein assay. The essentials: as §2

Some results are limits rather than exact numbers.

For orientation: inhibition means the relative decrease from the control value, in per cent. As usually defined, the Ki is a dissociation constant, usually derived from enzyme kinetics or from competition with a known ligand. The low end stands for tighter binding, the high end for weaker binding. Broadly, the IC50 is the concentration needed to halve the response being measured. Low readings indicate greater potency in that assay, high ones weaker potency in that assay. A word on the ΔTm: it is the shift of the melting midpoint relative to a reference.

With `CS(=O)(=O)c1sc(N)nc1-c1ccc(Cl)cc1`, the inhibition at WDR5-MYC (Homo sapiens) [1] is -10%.

In the case of `N#CSc1sc(N)nc1-c1cccc([N+](=O)[O-])c1`, the Ki on WDR5-MYC was 4100 nM. This counts as single-digit micromolar.

For `Nc1nc(-c2ccc(Cl)cc2)c(Br)s1`, at WDR5-MYC (Homo sapiens) [1], the inhibition is -5%.

For the compound `CNC(=O)c1ccc(-c2nc(N)sc2SC#N)cc1`, the affinity at WDR5-MYC, expressed as Ki, was 1000 nM. For the same compound, the IC50 in the assay with Ramos was found to be 1510 nM; with Raji, 1520 nM; in the assay with HL-60, 5320 nM; in the assay on NCI-H1299, 7400 nM; in the assay on SUD4, 2200 nM. For the same compound, on WDR5-MYC (Homo sapiens) [2], the Activity entry is “Dose-Dependent Effect”. Moreover, in assay [3], the thermal shift (ΔTm) is -5.8 °C.

Turning to `CNc1nc(-c2ccc(Cl)cc2)c(SC#N)s1`, on WDR5-MYC, the Ki was 1200 nM.

Regarding `N#CSc1sc(N)nc1-c1cccc(Br)c1`, the Ki at WDR5-MYC is 2600 nM. This Ki lies about 2.2-fold higher than the previous one.

For the compound `CC(C)C(=O)Nc1nc(-c2ccc(Cl)cc2)c(SC#N)s1`, at WDR5-MYC, the affinity corresponds to a Ki of 1600 nM.

For the compound `COC(=O)c1ccc(-c2nc(N)sc2SC#N)cc1`, at WDR5-MYC, the affinity corresponds to a Ki of 1700 nM. This Ki and that of the compound before are within 1.5-fold of each other.

With `N#CSc1sc(N)nc1-c1ccc(Br)cc1`, on WDR5-MYC, the Ki stood at 900 nM.

`N#CSc1sc(N)nc1-c1ccccc1Cl` had a Ki on WDR5-MYC of 2600 nM.

Compound `N#CSc1sc(N)nc1-c1ccc(F)cc1` had a Ki at WDR5-MYC of 3200 nM. The Ki values of the last two compounds are within 1.5-fold of each other.

Regarding `Nc1nc(-c2ccc(Cl)cc2)cs1`, at WDR5-MYC (Homo sapiens) [1], the inhibition was determined as 0.9%.

Compound `N#CSc1sc(N)nc1-c1ccccc1Br` had a Ki on WDR5-MYC of 3000 nM.

`N#CSc1sc(N)nc1-c1ccc(O)cc1` displayed a Ki at WDR5-MYC of 2400 nM. The IC50 stood at 1060 nM in the assay on Ramos; 710 nM in the assay on Raji; 3030 nM in the assay with HL-60; 3700 nM with NCI-H1299; 1430 nM in the assay with SUD4. Besides, the Activity entry on WDR5-MYC (Homo sapiens) [2] is “Dose-Dependent Effect”. The ΔTm in assay [3] is -2.7 °C.

`COc1ccc(-c2nc(N)sc2SC#N)cc1` showed a Ki on WDR5-MYC of 2900 nM. In other words, the single-digit micromolar range.

In turn, `N#CSc1sc(Nc2ccccn2)nc1-c1ccc(Cl)cc1` registered a Ki on WDR5-MYC above 50000 nM.

Regarding `N#Cc1sc(N)nc1-c1ccc(Cl)cc1`, the inhibition on WDR5-MYC (Homo sapiens) [1] was determined as 1.1%.

Compound `N#CSc1sc(N)nc1-c1ccc(C(F)(F)F)cc1` had a Ki on WDR5-MYC of 1500 nM.

For the compound `Cc1ccc(-c2nc(N)sc2SC#N)cc1`, the Ki on WDR5-MYC amounted to 3000 nM.

`Cc1ccc(S(=O)(=O)Nc2nc(-c3ccc(Cl)cc3)c(SC#N)s2)cc1`: affinity at WDR5-MYC was put at a Ki of 54500 nM. This Ki is about 18-fold higher than that of the compound before.

At WDR5-MYC, `CCOc1ccc(-c2nc(N)sc2SC#N)cc1Br` yielded a Ki of 6300 nM.

At WDR5-MYC, `COc1ccc(Br)cc1S(=O)(=O)Nc1cc(Cl)ccc1O` displayed a Ki of 16300 nM. For the same compound, the ΔTm in assay [4] is 1.4 °C.

`N#CSc1cnc(N)s1` gave a Ki on WDR5-MYC of 6100 nM. That is a single-digit micromolar value.

In the case of `C[S+]([O-])c1sc(N)nc1-c1ccc(Cl)cc1` (stereo unspecified), on WDR5-MYC (Homo sapiens) [1], the inhibition turned out to be 0.4%.

`N#CSc1sc(NC(=O)c2ccc(Cl)cc2)nc1-c1ccc(Cl)cc1` had a Ki at WDR5-MYC above 50000 nM.

As to `N#CSc1sc(N)nc1-c1ccc(Cl)cc1`, the fold change (FC) on WDR5-MYC (Homo sapiens) [5] is 1.5. At WDR5-MYC, this compound yielded a Ki of 1300 nM. For the same compound, the results for the Activity entry on WDR5-MYC (Homo sapiens) [6], on WDR5-MYC (Homo sapiens) [7] and on WDR5-MYC (Homo sapiens) [8] were “Dose-Dependent Effect”, 33.2% and 51.2%, respectively. Also, the ΔTm in [3] is -2.7 °C.
